Test results published in publication PMC3313018 (Cancer Chemotherapy and Pharmacology, 2011).
“Also recorded” adds a separate entry of the source. Where two headings read alike, the source gives them in different places. Marks after values point to notes of the source that are not given here.

What was measured:
[1] = tested on: patients with advanced renal cell carcinoma; conditions: cited from earlier work
[2] = tested on: non-Japanese patients with refractory or advanced solid cancer; conditions: cited from earlier work; for Maximum tolerated dose (MTD): non-Japanese patients ref 10–13
mTOR = conditions: in vitro ref 8; cited from earlier work
[3] = tested on: Japanese patients with advanced solid tumors; assay: Phase I safety and tolerability: DLTs and adverse events; assay type: in vivo; conditions: for DLTs / n/N, No. of patients with DLT/No. of patients at the dose level: Cycle 1
How it was run: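 Open-label, single-centre 3+3 escalation, 20 then 40 mg orally (single dose Day 1, then daily 5 days/week from Day 8). DLT window was the first 28-day cycle, counting drug-related Grade 4 neutropenia >5 days, febrile (>38.5°C) Grade 3–4 neutropenia, Grade 4 thrombocytopenia, and Grade 3–4 non-haematologic toxicity with exceptions. Adverse events graded by CTCAE v3.0 over all cycles. Dose intensity <75% excluded from DLT evaluation.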

human tumor cell lines = conditions: in vitro ref 8; cited from earlier work
[4] = tested on: metastatic or locally advanced solid tumors; assay: Antitumor activity by RECIST version 1.0; assay type: in vivo, Japanese patients
How it was run: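 Exploratory tumour assessment by RECIST v1.0 in refractory metastatic or locally advanced solid tumours. Oral 20 or 40 mg: single dose Day 1, washout ≥6 days, then once daily 5 days on/2 days off on Days 8–28 as inpatients. Later 21-day cycles at 5 days a week until progression or unacceptable toxicity.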

[5] = Whole blood and plasma pharmacokinetics; assay type: in vivo, Japanese patients
How it was run: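 Cycle 1, oral 20 or 40 mg. Whole blood and plasma sampled predose and 0.5–168 h after the Day 1 dose, predose on Days 15, 18, 22 and 23, and predose to 24 h on Day 26; assayed by HPLC-MS/MS. Tmax, Cmax and Ctrough taken by inspection. […] Accumulation (Day 26/Day 1) from a linear mixed effects model on ln values.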

sarcoma = conditions: Phase III sarcoma maintenance study, P = 0.0001, stratified log-rank ref 24; cited from earlier work
[6] = All patients (n = 13), all cycles
[7] = all patients (n = 13), all cycles

## CO[C@H]1C[C@@H]2CC[C@@H](C)[C@@](O)(O2)C(=O)C(=O)N2CCCC[C@H]2C(=O)O[C@H]([C@H](C)C[C@@H]2CC[C@@H](OCCO)[C@H](OC)C2)CC(=O)[C@H](C)/C=C(\C)[C@@H](O)[C@@H](OC)C(=O)[C@H](C)C[C@H](C)/C=C/C=C/C=C/1C [everolimus]
[1]; Japanese patients with advanced renal cell carcinoma ref 18
  Incidence of pneumonitis: 27%
[1]; patients with renal cell carcinoma overall ref 18
  Incidence of pneumonitis, overall rate: 11%

## CO[C@H]1C[C@@H]2CC[C@@H](C)[C@@](O)(O2)C(=O)C(=O)N2CCCC[C@H]2C(=O)O[C@H]([C@H](C)C[C@@H]2CC[C@@H](OP(C)(C)=O)[C@H](OC)C2)CC(=O)[C@H](C)/C=C(\C)[C@@H](O)[C@@H](OC)C(=O)[C@H](C)C[C@H](C)/C=C/C=C/C=C/1C [ridaforolimus, Ridaforolimus]
[2]; 40 mg daily, five times a week, non-Japanese patients ref 17
  DLTs: stomatitis and fatigue
[2]; daily regimen
  Maximum tolerated dose (MTD): 10 mg
[2]; once daily, five-times-a-week regimen
  Maximum tolerated dose (MTD): 40 mg
mTOR
  Effect on mTOR activity, in words: inhibited mTOR activity
[3]; 20 mg (n = 7), all cycles
  Anorexia, drug-related adverse event, Grades 1–2, no. of patients: 2
  Constipation, drug-related adverse event, Grades 1–2, no. of patients: 3
  Fatigue, drug-related adverse event, Grades 1–2, no. of patients: 1
  Hypercholesterolemia, drug-related adverse event, Grades 1–2, no. of patients: 3
  Hyperglycemia, drug-related adverse event, Grades 1–2, no. of patients: 2
  Hypertriglyceridemia, drug-related adverse event, Grades 1–2, no. of patients: 5
  Hypoalbuminemia, drug-related adverse event, Grades 1–2, no. of patients: 2
  Interstitial pneumonitis, drug-related adverse event, Grades 1–2, no. of patients: 1
  Interstitial pneumonitis, drug-related adverse event, Grades 3–4, no. of patients: 0
  Leukopenia, drug-related adverse event, Grades 1–2, no. of patients: 1
  Leukopenia, drug-related adverse event, Grades 3–4, no. of patients: 1
  Neutropenia, drug-related adverse event, Grades 1–2, no. of patients: 1
  Neutropenia, drug-related adverse event, Grades 3–4, no. of patients: 2
  Proteinuria, drug-related adverse event, Grades 1–2, no. of patients: 3
  Stomatitis, drug-related adverse event, Grades 3–4, no. of patients: 1
  Thrombocytopenia, drug-related adverse event, Grades 1–2, no. of patients: 2
[3]; 40 mg (n = 6), all cycles
  Anemia, drug-related adverse event, Grades 1–2, no. of patients: 3
  Anemia, drug-related adverse event, Grades 3–4, no. of patients: 3
  Anorexia, drug-related adverse event, Grades 1–2, no. of patients: 2
  Anorexia, drug-related adverse event, Grades 3–4, no. of patients: 1
  Constipation, drug-related adverse event, Grades 1–2, no. of patients: 1
  Fatigue, drug-related adverse event, Grades 1–2, no. of patients: 3
  Hypercholesterolemia, drug-related adverse event, Grades 1–2, no. of patients: 3
  Hyperglycemia, drug-related adverse event, Grades 1–2, no. of patients: 2
  Hyperglycemia, drug-related adverse event, Grades 3–4, no. of patients: 1
  Hypertriglyceridemia, drug-related adverse event, Grades 1–2, no. of patients: 4
  Hypoalbuminemia, drug-related adverse event, Grades 1–2, no. of patients: 3
  Interstitial pneumonitis, drug-related adverse event, Grades 1–2, no. of patients: 3
  Interstitial pneumonitis, drug-related adverse event, Grades 3–4, no. of patients: 0
  Leukopenia, drug-related adverse event, Grades 1–2, no. of patients: 2
  Loss of body weight, drug-related adverse event, Grades 1–2, no. of patients: 4
  Neutropenia, drug-related adverse event, Grades 1–2, no. of patients: 1
  Proteinuria, drug-related adverse event, Grades 1–2, no. of patients: 3
  Rash, drug-related adverse event, Grades 1–2, no. of patients: 2
  Rash, drug-related adverse event, Grades 3–4, no. of patients: 1
  Stomatitis, drug-related adverse event, Grades 1–2, no. of patients: 6
  Thrombocytopenia, drug-related adverse event, Grades 1–2, no. of patients: 3
[3]; 13 patients
  Median time until the onset of stomatitis: 11 days
  Number of patients who discontinued treatment because of adverse events: Six patients
[3]; 13 patients enrolled
  Number of patients with stomatitis: 13
[3]; 13 patients, 20 and 40 mg
  Number of patients with grade 1 drug-induced interstitial pneumonitis: Four patients
[3]; 20 and 40 mg, first cycle
  Number of patients with dose-limiting toxicities: Two patients
[3]; [6]
  Anemia, drug-related adverse event, Grades 3–4, no. of patients: 4
  Anorexia, drug-related adverse event, Grades 1–2, no. of patients: 4
  Anorexia, drug-related adverse event, Grades 3–4, no. of patients: 1
  Constipation, drug-related adverse event, Grades 1–2, no. of patients: 4
  Fatigue, drug-related adverse event, Grades 1–2, no. of patients: 4
  Hypercholesterolemia, drug-related adverse event, Grades 1–2, no. of patients: 6
  Hyperglycemia, drug-related adverse event, Grades 1–2, no. of patients: 4
  Hyperglycemia, drug-related adverse event, Grades 3–4, no. of patients: 1
  Hypertriglyceridemia, drug-related adverse event, Grades 1–2, no. of patients: 9
  Hypoalbuminemia, drug-related adverse event, Grades 1–2, no. of patients: 5
  Interstitial pneumonitis, drug-related adverse event, Grades 1–2, no. of patients: 4
  Interstitial pneumonitis, drug-related adverse event, Grades 3–4, no. of patients: 0
  Leukopenia, drug-related adverse event, Grades 1–2, no. of patients: 3
  Leukopenia, drug-related adverse event, Grades 3–4, no. of patients: 1
  Loss of body weight, drug-related adverse event, Grades 1–2, no. of patients: 4
  Neutropenia, drug-related adverse event, Grades 1–2, no. of patients: 2
  Neutropenia, drug-related adverse event, Grades 3–4, no. of patients: 2
  Proteinuria, drug-related adverse event, Grades 1–2, no. of patients: 6
  Rash, drug-related adverse event, Grades 3–4, no. of patients: 1
  Stomatitis, drug-related adverse event, Grades 3–4, no. of patients: 1
  Thrombocytopenia, drug-related adverse event, Grades 1–2, no. of patients: 5
[3]; Grade 3 anorexia, 40 mg
  Time to onset of DLT: 23 days
[3]; Grade 3 stomatitis, 20 mg
  Time to onset of DLT: 8 days
[3]; Grade 3 vomiting, 40 mg
  Time to onset of DLT: 23 days
[3]; Level 1, 20 mg
  DLTs: Grade 3 stomatitis
  n/N, No. of patients with DLT/No. of patients at the dose level: 1/6^b
[3]; Level 2, 40 mg
  DLTs: Grade 3 anorexia; also recorded: Grade 3 vomiting
  n/N, No. of patients with DLT/No. of patients at the dose level: 1/6
[3]; [7]
  Incidence of hypercholesterolemia related to treatment: 46.2%
  Incidence of hypertriglyceridemia related to treatment: 69.2%
  Incidence of leucopenia: 30.8%
  Incidence of neutropenia: 30.8%
  Incidence of proteinuria related to treatment: 46.2%
  Incidence of skin rash related to treatment: 61.5%
  Incidence of stomatitis related to treatment: 100%
  Incidence of thrombocytopenia: 38.5%
[3]; dose level 2 (40 mg)
  Patients requiring a dose reduction: None
[3]; eight patients with other cancer types
  Interstitial pneumonitis among patients with other cancer types: three cases occurred among eight patients
[3]; five patients with NSCLC
  Interstitial pneumonitis among NSCLC patients: one of these five NSCLC patients
[3]; four patients
  Time of occurrence of interstitial pneumonitis after the start of treatment: 2–5 months
[3]; oral, once daily 5 days a week
  Tolerability, in words: well tolerated up to a dose of 40 mg
Human tumor cell lines
  Antiproliferative activity, in words: antiproliferative activity against a broad range of human tumor cell lines
[4]; 13 patients, NSCLC and angiosarcoma
  Number of patients achieving a partial response: Two patients
[4]; 13 patients, one thymic cancer, four soft tissue sarcomas
  Number of patients with stable disease for ≥16 weeks: five patients
[4]; Patient 1, Osteosarcoma, 20 mg
  Duration of stable disease: 3.7 weeks
[4]; Patient 3, Thymic cancer, 20 mg
  Duration of stable disease: 16.3 weeks
[4]; Patient 5, Liposarcoma, 20 mg
  Duration of stable disease: 16.1 weeks
[4]; Patient 6, NSCLC (adenocarcinoma), 20 mg
  Duration of stable disease: 4.0 weeks
[4]; Patient 7, NSCLC (adenocarcinoma), 20 mg
  Duration of stable disease: 4.0 weeks
[4]; Patient 8, Osteosarcoma, 40 mg
  Duration of stable disease: 4.0 weeks
[4]; Patient 9, Liposarcoma, 40 mg
  Duration of stable disease: 17.3 weeks
[4]; Patient 10, Leiomyosarcoma, 40 mg
  Duration of stable disease: 16.3 weeks
[4]; Patient 11, Leiomyosarcoma, 40 mg
  Duration of stable disease: 17.1 weeks
[4]; Patient 13, Day 28, baseline 42 mm
  Longest tumor diameter on CT: 21 mm
[4]; both patients with partial response
  Time until the response: 28 days
[5]; Day 1, after administration of 20 mg
  Time whole blood concentration was below the quantitation limit (<0.2 ng/mL): 2 to 4 h
[5]; Day 1, after administration of 40 mg
  Time whole blood concentration was below the quantitation limit (<0.2 ng/mL): 1 to 2 h
[5]; once daily, 5 days a week
  Time for mean whole blood C trough to reach steady state: about 1 week
[5]; plasma vs whole blood concentration
  Blood-to-plasma ratio, in words: high blood-to-plasma ratio
[5]; whole blood
  Accumulation from Day 1 to Day 26 (AUC0–24 h, C max, C trough), in words: moderate accumulation
[5]; whole blood, 20 mg
  Accumulation ratio (Day 26/Day 1) AUC0–24 h, geometric mean ratio (90% confidence interval): 1.51 (1.14, 2.01)
  Accumulation ratio (Day 26/Day 1) C max, geometric mean ratio (90% confidence interval): 1.37 (0.959, 1.97)
  Accumulation ratio (Day 26/Day 1) C trough, geometric mean ratio (90% confidence interval): 2.02 (1.61, 2.52)
[5]; whole blood, 40 mg
  Accumulation ratio (Day 26/Day 1) AUC0–24 h, geometric mean ratio (90% confidence interval): 1.44 (1.05, 1.99)
  Accumulation ratio (Day 26/Day 1) C max, geometric mean ratio (90% confidence interval): 1.01 (0.674, 1.50)
  Accumulation ratio (Day 26/Day 1) C trough, geometric mean ratio (90% confidence interval): 1.76 (1.37, 2.25)
[5]; whole blood, Day 1, 20 and 40 mg
  Lag time for systemic absorption: 1 to 4 h
[5]; whole blood, Days 1 and 26
  Time at which C max was reached: approximately 4 h
sarcoma
  Hazard ratio for progression-free survival vs placebo: 0.72
